# Data reported in publication PMC8719016 (iScience, 2021).
# Peptide text beside a SMILES is read from it.
# Tests used:
# [1] = system: A. baumannii AB5075 knockout or overexpression strains; assay: MIC against knockout or overexpression strains of upregulated genes; assay type: cell-based, Acinetobacter baumannii; conditions: all the upregulated genes tested (Table S1: fold change MIC 1 for each)
# Procedure, shortened: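 Genes for overexpression are cloned via EcoRI/SalI into pMMBEH67 TetR, electroporated into AB5075 and selected on LB with 10 µg/mL tetracycline. […] The MIC is the lowest concentration with no visible growth, by eye, median of triplicates.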
# [2] = MBC of β-AMPs with and without 40% human serum; assay type: cell-based; conditions: MH vs MH with 40% human serum; strain not given
# Procedure, shortened: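 Broth microdilution is run in MH with or without human serum, which is added to the cell suspension at twice the final level. Test compound is taken from 256 µg/mL through 2-fold serial dilutions in triplicate, with 5 × 10^5 cells/mL final, for 18–24 h at 37°C. 5 µL per well is plated on LB agar for 18 h at 37°C. MBC is the lowest concentration with zero growth, median of triplicates.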
# [3] = system: E. coli KS272, HM130 and HM130 with trypsin protease; assay: MBC with and without protease activity; assay type: cell-based, Escherichia coli; conditions: KS272, HM130, HM130 with 160 ng/mL trypsin protease, MH media
# Procedure, shortened: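 E. coli KS272 (parent) and HM130 (cell envelope proteases deleted) are grown overnight at 37°C. Trypsin, where used, is added to the diluted cells at twice the final concentration. Test compound is taken from 256 µg/mL through 2-fold serial dilutions in triplicate, 5 × 10^5 cells/mL final, for 18–24 h at 37°C.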
# [4] = system: human red blood cells; assay: Hemolysis; assay type: cell-based; conditions: 2-fold serial dilutions, compared with 1% Triton X-100 (100%); n = 3
# [5] = system: A. baumannii AB5075; assay: Isolation of resistant mutants by subinhibitory serial passage; assay type: cell-based, Acinetobacter baumannii; conditions: subinhibitory serial passage in liquid media over two weeks
# [6] = system: human red blood cells; conditions: ref Edwards et al., 2016; cited from earlier work
# [7] = Solubility in water; assay type: physicochemical; conditions: lyophilized peptides resuspended in water at 10 mg/mL
molecule,measurement,setting,value
CC[C@H](C)[C@H](NC(=O)[C@H](CCCCN)NC(=O)[C@@H](NC(=O)[C@H](CC(N)=O)NC(=O)[C@H](C)NC(=O)[C@H](CCCNC(=N)N)NC(=O)[C@H](CCCNC(=N)N)NC(=O)[C@H](CC(N)=O)NC(=O)[C@H](CCCNC(=N)N)NC(=O)[C@H](CCCNC(=N)N)NC(=O)[C@H](C)NC(=O)[C@@H](NC(=O)[C@H](CO)NC(=O)[C@@H](NC(=O)[C@@H](NC(=O)[C@H](CS)NC(=O)[C@H](CCCCN)NC(=O)[C@@H](N)CCCNC(=N)N)C(C)C)[C@@H](C)CC)C(C)C)[C@@H](C)CC)C(=O)N[C@@H](CC(C)C)C(=O)N[C@@H](CS)C(=O)N[C@@H](CC(N)=O)C(N)=O [Symbah-1] (H-RKCVISVARRNRRANIKILCN-NH2; N-terminus assumed),Effect of gene knockout or overexpression on MIC,[1],no clear effect on MIC
same,Loss of activity (MBC) when 40% human serum was added,[2],8 fold
same,Change of MBC under each of the conditions tested,[3],≤ 2 fold
same,Percent hemolysis of serial dilutions,[4],very low hemolysis relative to protegrin-1 and tachyplesin-1
same,Isolation of resistant mutants,[5],no isolates with improved resistance
"RGGRLCYCRRRFCVCVGR--- (bicyclic or more) [protegrin-1, reference compound]",Loss of activity (MBC) when 40% human serum was added,[2],no change
GSKKPVPIIYCNRRTGKCQRM (disulfide) [Thanatin],Hemolysis previously reported,[6],very low hemolysis
RKCVILCAR-NRRA-CVILCR [SBH-19],Solubility in water,[7],insoluble in water
